# Test results: ChEMBL document CHEMBL3860039, “Structure-Activity Relationship and Signaling of New Chimeric CXCR4 Agonists” (J Med Chem, 2016)
# pEC50, pIC50: −log10 of the molar value.
# Key:
# Assay type in all cases: cell-based
# [1] = molecular target: T1, C-X-C chemokine receptor type 4 (Homo sapiens, UniProt P61073); assay: Displacement of [125I]-CXCL12 from HA-tagged human recombinant CXCR4 expressed in HEK293 cells incubated for 1 hr by gamma-radiation counting analysis
# [2] = molecular target: T1, C-X-C chemokine receptor type 4; assay: Agonist activity at CXCR4 in human REH cells assessed as optimal concentration causing maximum induction of chemotaxis incubated for 3 hrs by transwell migration assay
# Method in brief: (§1)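 REH acute lymphoblastic B-cell leukaemia cells washed in RPMI; 100 000 cells in RPMI + 0.2% BSA seeded on top of 5 μm pore polycarbonate transwell, peptide dilutions in same medium in bottom chamber; 3 h, 37 °C, 5% CO2. Migrated cells in lower chamber counted by automated counter, expressed as % of seeded cells; peak = concentration giving maximal migration. Three experiments in triplicate.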
# [3] = molecular target: T1, C-X-C chemokine receptor type 4; assay: Agonist activity at CXCR4 in human REH cells assessed as induction of chemotaxis incubated for 3 hrs by transwell migration assay; method in brief: as §1
# [4] = molecular target: T1, C-X-C chemokine receptor type 4; assay: Agonist activity at HA-tagged human CXCR4 receptor expressed in HEK293 cells co-transfected with Galphai1-91-RlucII, Gbeta1, and GFP10-G-gamma1 incubated for 7 mins by Galpha1 protein activation-based BRET assay
# Method in brief: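 HEK293 cells (3 × 10^6 per 100 mm dish) co-transfected via polyethylenimine with HA-hCXCR4 plus Gαi1-91-RlucII, Gβ1, GFP10-Gγ1; replated at 24 h, 100 000 cells/well. At 48 h, washed in HBSS/0.1% BSA, exposed to ligand 10−12 to 10−5 M for 7 min, then coelenterazine-400A 5 μM final; BRET2 515/400 nm ratio. EC50 (Gαi dissociation) and Emax from three experiments in triplicate.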
# T1 sequence (P61073 whole entry): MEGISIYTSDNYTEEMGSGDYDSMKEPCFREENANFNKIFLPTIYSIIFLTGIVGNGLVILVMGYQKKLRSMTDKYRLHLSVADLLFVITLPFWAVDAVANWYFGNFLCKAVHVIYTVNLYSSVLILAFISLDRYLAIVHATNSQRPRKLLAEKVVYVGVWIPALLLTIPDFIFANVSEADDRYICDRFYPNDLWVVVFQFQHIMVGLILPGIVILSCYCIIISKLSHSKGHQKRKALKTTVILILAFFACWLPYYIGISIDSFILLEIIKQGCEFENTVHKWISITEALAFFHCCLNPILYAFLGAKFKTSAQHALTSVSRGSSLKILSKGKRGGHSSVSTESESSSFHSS
Compound,pIC50 [1],Activity [2],%max [3],pEC50 [4],Emax [4]
CC(C)C[C@H](NC(=O)[C@H](CO)NC(=O)[C@@H](NC(=O)[C@@H]1CCCN1C(=O)[C@@H](N)CCCCN)C(C)C)C(=O)N[C@@H](CO)C(=O)N[C@@H](Cc1ccc(O)cc1)C(=O)N[C@@H](CCCNC(=N)N)C(=O)N[C@@H](C)C(=O)N[C@@H](C)C(=O)NCCCC[C@H](NC(=O)[C@@H]1CSSC[C@H](NC(=O)[C@H](Cc2ccc3ccccc3c2)NC(=O)[C@H](CCCNC(=N)N)NC(=O)[C@@H](N)CCCNC(=N)N)C(=O)N[C@@H](Cc2ccc(O)cc2)C(=O)N[C@@H](CCCNC(=N)N)C(=O)N[C@@H](CCCCN)C(=O)N[C@H](CCCCN)C(=O)N2CCC[C@H]2C(=O)N[C@@H](Cc2ccc(O)cc2)C(=O)NC(CCCNC(=N)N)C(=O)N[C@@H](CCCNC(=N)N)C(=O)N1)C(=O)O (stereo not given in full),6.86,1000 nM,19%,6.95,21%
CC(C)C[C@H](NC(=O)[C@H](CO)NC(=O)[C@@H](NC(=O)[C@@H]1CCCN1C(=O)[C@@H](N)CCCCN)C(C)C)C(=O)N[C@@H](CO)C(=O)N[C@@H](Cc1ccc(F)cc1)C(=O)N[C@@H](CCCNC(=N)N)C(=O)N[C@@H](CO)C(=O)N[C@@H](C)C(=O)NCCCC[C@H](NC(=O)[C@@H]1CSSC[C@H](NC(=O)[C@H](Cc2ccc3ccccc3c2)NC(=O)[C@H](CCCNC(=N)N)NC(=O)[C@@H](N)CCCNC(=N)N)C(=O)N[C@@H](Cc2ccc(O)cc2)C(=O)N[C@@H](CCCNC(=N)N)C(=O)N[C@@H](CCCCN)C(=O)N[C@H](CCCCN)C(=O)N2CCC[C@H]2C(=O)N[C@@H](Cc2ccc(O)cc2)C(=O)N[C@@H](CCCNC(=N)N)C(=O)N[C@@H](CCCNC(=N)N)C(=O)N1)C(=O)O,7.11,10 nM,43%,7.08,60%
CC(C)C[C@H](NC(=O)[C@H](CO)NC(=O)[C@H](Cc1ccc2ccccc2c1)NC(=O)[C@@H]1CCCN1C(=O)[C@@H](N)CCCCN)C(=O)N[C@@H](CO)C(=O)N[C@@H](Cc1ccc(O)cc1)C(=O)N[C@@H](CCCNC(=N)N)C(=O)N[C@@H](CO)C(=O)N[C@@H](C)C(=O)NCCCC[C@H](NC(=O)[C@@H]1CSSC[C@H](NC(=O)[C@H](Cc2ccc3ccccc3c2)NC(=O)[C@H](CCCNC(=N)N)NC(=O)[C@@H](N)CCCNC(=N)N)C(=O)N[C@@H](Cc2ccc(O)cc2)C(=O)N[C@@H](CCCNC(=N)N)C(=O)N[C@@H](CCCCN)C(=O)N[C@H](CCCCN)C(=O)N2CCC[C@H]2C(=O)N[C@@H](Cc2ccc(O)cc2)C(=O)N[C@@H](CCCNC(=N)N)C(=O)N[C@@H](CCCNC(=N)N)C(=O)N1)C(=O)O,7.19,10 nM,47%,6.82,43%
CC(C)C[C@H](NC(=O)[C@H](CO)NC(=O)[C@@H](NC(=O)[C@@H]1CCCN1C(=O)[C@@H](N)CCCCN)C(C)C)C(=O)N[C@@H](C)C(=O)N[C@@H](Cc1ccc(O)cc1)C(=O)N[C@@H](CCCNC(=N)N)C(=O)N[C@@H](CO)C(=O)N[C@@H](C)C(=O)NCCCC[C@H](NC(=O)[C@@H]1CSSC[C@H](NC(=O)[C@H](Cc2ccc3ccccc3c2)NC(=O)[C@H](CCCNC(=N)N)NC(=O)[C@@H](N)CCCNC(=N)N)C(=O)N[C@@H](Cc2ccc(O)cc2)C(=O)N[C@@H](CCCNC(=N)N)C(=O)N[C@@H](CCCCN)C(=O)N[C@H](CCCCN)C(=O)N2CCC[C@H]2C(=O)N[C@@H](Cc2ccc(O)cc2)C(=O)N[C@@H](CCCNC(=N)N)C(=O)N[C@@H](CCCNC(=N)N)C(=O)N1)C(=O)O,6.43,10000 nM,11.4%,6.84,19%

# The remaining molecules from weak to strong by pIC50 [1], led by results:
pIC50 [1],Activity [2],%max [3],pEC50 [4],Emax [4],Compound
6.52,10000 nM,16%,7.40,25%,CC(C)C[C@H](NC(=O)[C@H](CO)NC(=O)[C@@H](NC(=O)[C@@H]1CCCN1C(=O)[C@@H](N)CCCCN)C(C)C)C(=O)N[C@@H](CO)C(=O)N[C@@H](Cc1ccc(O)cc1)C(=O)N[C@@H](C)C(=O)N[C@@H](CO)C(=O)N[C@@H](C)C(=O)NCCCC[C@H](NC(=O)[C@@H]1CSSC[C@H](NC(=O)[C@H](Cc2ccc3ccccc3c2)NC(=O)[C@H](CCCNC(=N)N)NC(=O)[C@@H](N)CCCNC(=N)N)C(=O)N[C@@H](Cc2ccc(O)cc2)C(=O)N[C@@H](CCCNC(=N)N)C(=O)N[C@@H](CCCCN)C(=O)N[C@H](CCCCN)C(=O)N2CCC[C@H]2C(=O)N[C@@H](Cc2ccc(O)cc2)C(=O)N[C@@H](CCCNC(=N)N)C(=O)N[C@@H](CCCNC(=N)N)C(=O)N1)C(=O)O
6.99,100 nM,76%,6.86,79%,CC(C)C[C@H](NC(=O)[C@H](CO)NC(=O)[C@@H](NC(=O)[C@@H]1CCCN1C(=O)[C@@H](N)CCCCN)C(C)C)C(=O)N[C@@H](CO)C(=O)N[C@@H](Cc1ccc(OCc2ccccc2)cc1)C(=O)N[C@@H](CCCNC(=N)N)C(=O)N[C@@H](CO)C(=O)N[C@@H](C)C(=O)NCCCC[C@H](NC(=O)[C@@H]1CSSC[C@H](NC(=O)[C@H](Cc2ccc3ccccc3c2)NC(=O)[C@H](CCCNC(=N)N)NC(=O)[C@@H](N)CCCNC(=N)N)C(=O)N[C@@H](Cc2ccc(O)cc2)C(=O)N[C@@H](CCCNC(=N)N)C(=O)N[C@@H](CCCCN)C(=O)N[C@H](CCCCN)C(=O)N2CCC[C@H]2C(=O)N[C@@H](Cc2ccc(O)cc2)C(=O)N[C@@H](CCCNC(=N)N)C(=O)N[C@@H](CCCNC(=N)N)C(=O)N1)C(=O)O
7.23,10 nM,72%,7.28,75%,CC(C)C[C@H](NC(=O)[C@H](CO)NC(=O)[C@H](Cc1ccc(C(=O)c2ccccc2)cc1)NC(=O)[C@@H]1CCCN1C(=O)[C@@H](N)CCCCN)C(=O)N[C@@H](CO)C(=O)N[C@@H](Cc1ccc(O)cc1)C(=O)N[C@@H](CCCNC(=N)N)C(=O)N[C@@H](CO)C(=O)N[C@@H](C)C(=O)NCCCC[C@H](NC(=O)[C@@H]1CSSC[C@H](NC(=O)[C@H](Cc2ccc3ccccc3c2)NC(=O)[C@H](CCCNC(=N)N)NC(=O)[C@@H](N)CCCNC(=N)N)C(=O)N[C@@H](Cc2ccc(O)cc2)C(=O)N[C@@H](CCCNC(=N)N)C(=O)N[C@@H](CCCCN)C(=O)N[C@H](CCCCN)C(=O)N2CCC[C@H]2C(=O)N[C@@H](Cc2ccc(O)cc2)C(=O)N[C@@H](CCCNC(=N)N)C(=O)N[C@@H](CCCNC(=N)N)C(=O)N1)C(=O)O
7.60,10 nM,50%,7.25,81%,CC(C)C[C@H](NC(=O)[C@H](C)NC(=O)[C@@H](NC(=O)[C@@H]1CCCN1C(=O)[C@@H](N)CCCCN)C(C)C)C(=O)N[C@@H](CO)C(=O)N[C@@H](Cc1ccc(O)cc1)C(=O)N[C@@H](CCCNC(=N)N)C(=O)N[C@@H](CO)C(=O)N[C@@H](C)C(=O)NCCCC[C@H](NC(=O)[C@@H]1CSSC[C@H](NC(=O)[C@H](Cc2ccc3ccccc3c2)NC(=O)[C@H](CCCNC(=N)N)NC(=O)[C@@H](N)CCCNC(=N)N)C(=O)N[C@@H](Cc2ccc(O)cc2)C(=O)N[C@@H](CCCNC(=N)N)C(=O)N[C@@H](CCCCN)C(=O)N[C@H](CCCCN)C(=O)N2CCC[C@H]2C(=O)N[C@@H](Cc2ccc(O)cc2)C(=O)N[C@@H](CCCNC(=N)N)C(=O)N[C@@H](CCCNC(=N)N)C(=O)N1)C(=O)O
